From ChEMBL document CHEMBL1149140, “Orally bioavailable competitive CCR5 antagonists” (J Med Chem, 2004)
Values belong to the compound of their own block, whether it stands above or below them.

What was measured:
[1] = biological target: T1, C-C chemokine receptor type 5 (Homo sapiens, UniProt P51681); assay: Rises in intracellular [Ca2+] levels by using [Ca2+] sensitive Fluo4 dye in C-C chemokine receptor type 5-transfected CHO cells.; type: functional, cell-based
Outline: (§1)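 CCR5-transfected CHO cells were loaded with 4 µM Fluo4 for 1 h at 37 °C (HBSS, 20 mM HEPES pH 7.4, 0.1% BSA, 2.5 mM probenecid), then washed. Compound preincubated 2 h at room temperature. Baseline read 20 s on FLIPR, then MIP-1α added (final 10 nM) and recorded 3 min. IC50 from concentration-dependent reduction of Fmax−Fmin.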

[2] = biological target: T1, C-C chemokine receptor type 5; assay: Antagonistic activity against human C-C chemokine receptor type 5.; type: functional
Outline: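 SPA radioligand binding using membranes from CHO cells transfected with human or cynomolgus CCR5. Buffer was 50 mM HEPES, 6 mM CaCl2, 12 mM MgCl2, 100 mM NaCl and 0.5% BSA. Incubated 2 h shaking at room temperature. Nonspecific binding defined with 100 nM unlabeled MIP-1α. IC50 reported.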

[3] = Oral bioavailability in rat; type: ADME, organism-based; settings: in vivo
[4] = Mean residence time in monkeys; type: ADME, organism-based; settings: simiiformes, in vivo
[5] = AUC in monkeys at a dose of […] mg/kg; type: ADME, organism-based, Plasma; settings: simiiformes, in vivo, 1 mg/kg
[6] = test system: Rattus norvegicus; assay: AUC in rats at a dose of […] mg/kg; type: ADME, organism-based, Plasma; settings: in vivo, 1 mg/kg
[7] = Mean residence time was determined; type: ADME, organism-based; settings: in vivo
[8] = Cmax in monkeys at a dose of […] mg/kg; type: ADME, organism-based; settings: simiiformes, in vivo, 1 mg/kg
[9] = (§2) Compound was evaluated for rises in intracellular [Ca2+] levels pre-incubation at 2.5 min in [Ca2+] Mobilization Assay; type: functional, cell-based
Outline: (§3)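 Fluo4-loaded CCR5-transfected CHO cells on FLIPR. Baseline read 20 s, then compound added and monitored 2.5 min, then MIP-1α agonist (final 10 nM) added and fluorescence recorded 3 min. IC50 from inhibition of the MIP-1α-induced fluorescence rise.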

[10] = Tmax in monkeys; type: ADME; settings: simiiformes, in vivo
[11] = Cmax in rats at a dose of […] mg/kg; type: ADME, organism-based; settings: rat, in vivo, 1 mg/kg
[12] = Oral bioavailability; type: ADME, organism-based; settings: eutheria, in vivo
[13] = Compound was evaluated for rises in intracellular [Ca2+] levels pre-incubation at 2 hr in [Ca2+] Mobilization Assay; type: functional, cell-based; outline: as §1
[14] = Mean residence time in rat; type: ADME, organism-based; settings: in vivo
[15] = Compound was evaluated for rises in intracellular [Ca2+] levels by using [Ca2+] sensitive Fluo4 dye in CCR5-transfected CHO cells; type: functional, cell-based; outline: as §1
[16] = Tmax in rats; type: ADME, organism-based; settings: rat, in vivo
[17] = biological target: CCR5 (Macaca fascicularis); assay: Antagonistic activity against cynomolgus monkey C-C chemokine receptor type 5
[18] = organism: Homo sapiens; assay: as §2; type: functional, organism-based; outline: as §3
[19] = Mean residence time in rats; type: ADME, organism-based; settings: rat, in vivo

T1 sequence (P51681 whole entry): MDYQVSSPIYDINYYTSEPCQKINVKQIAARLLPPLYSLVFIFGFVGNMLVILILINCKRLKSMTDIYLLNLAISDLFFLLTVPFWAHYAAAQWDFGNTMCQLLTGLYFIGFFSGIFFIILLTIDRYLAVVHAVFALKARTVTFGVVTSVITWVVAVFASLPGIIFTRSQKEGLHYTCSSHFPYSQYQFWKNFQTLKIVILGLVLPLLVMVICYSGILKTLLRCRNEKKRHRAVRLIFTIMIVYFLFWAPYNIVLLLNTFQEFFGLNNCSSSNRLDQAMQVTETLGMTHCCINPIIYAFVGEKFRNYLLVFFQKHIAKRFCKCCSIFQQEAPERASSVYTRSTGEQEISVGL

- IC50 [1]: 2170 nM
- IC50 [2]: 102 nM
SMILES: Cc1cccc(C)c1C(=O)N1CCC(C)(N2CCC(Nc3cccc4ccn(C)c34)CC2)CC1

SMILES: Cc1cccc(C)c1C(=O)N1CCC(C)(N2CCC(N(Cc3ccccc3)c3ccccc3)CC2)CC1
- bioavailability [3]: 85%
- MRT [4]: 4.1 h
- AUG [5]: 33 ng·h/mL
- AUG [6]: 569 ng·h/mL
- MRT [7]: 8.9 h
- Cmax [8]: 7 ng/mL
- IC50 [9]: 200 nM
- Tmax [10]: 0.5 h
- Cmax [11]: 90 ng/mL
- bioavailability [12]: 4%

SMILES: CN(C)C(=O)c1ccccc1C(=O)N1CCC(C)(N2CCC(N(c3ccccc3)c3ccccc3)CC2)CC1
- IC50 [2]: > 100 nM

- IC50 [2]: 75 nM
SMILES: Cc1cccc(C)c1C(=O)N1CCC(C)(N2CCC(N(Cc3ccccc3)Cc3ccccc3)CC2)CC1

SMILES: Cc1cc[n+]([O-])c(C)c1C(=O)N1CCC(C)(N2CCC(N(Cc3ccccc3C#N)c3ccccc3)CC2)CC1
- IC50 [1]: > 3000 nM
- IC50 [2]: 80 nM

SMILES: CC1(N2CCC(N(c3ccccc3)c3ccccc3)CC2)CCN(C(=O)C2CCCCC2)CC1
- IC50 [1]: 580 nM
- IC50 [2]: 408 nM

SMILES: Cc1cc[n+]([O-])c(C)c1C(=O)N1CCC(C)(N2CCC(N(c3ccccc3)c3ccccc3)CC2)CC1
- IC50 [1]: 16 nM
- IC50 [13]: 16 nM
- IC50 [2]: 3.3 nM
- IC50 [9]: 33 nM

SMILES: Cc1nc[n+]([O-])c(C)c1C(=O)N1CCC(C)(N2CCC(N(c3ccccc3)c3ccccc3)CC2)CC1
- bioavailability [3]: 94%
- MRT [4]: 5.1 h
- AUG [5]: 1550 ng·h/mL
- AUG [6]: 1030 ng·h/mL
- MRT [7]: 6 h
- Cmax [8]: 91 ng/mL
- Cmax [11]: 91 ng/mL
- bioavailability [12]: 58%

SMILES: Cc1cc[n+]([O-])c(C)c1C(=O)N1CCC(N2CCC(N(c3ccccc3)c3ccccc3)CC2)CC1
- IC50 [1]: 127 nM
- IC50 [2]: 9 nM

SMILES: COc1cccc(OC)c1C(=O)N1CCC(C)(N2CCC(N(c3ccccc3)c3ccccc3)CC2)CC1
- IC50 [2]: 42 nM

SMILES: Cc1ccnc(C)c1C(=O)N1CCC(C)(N2CCC(N(c3ccccc3)c3ccccc3)CC2)CC1
- IC50 [9]: 114 nM

- IC50 [1]: 27.3 nM
- IC50 [2]: 0.8 nM
SMILES: Cc1cccc(C)c1C(=O)N1CCC(C)(N2CCC(Nc3ccc(C(F)(F)F)cc3)CC2)CC1

SMILES: Cc1ccccc1C(=O)N1CCC(C)(N2CCC(N(c3ccccc3)c3ccccc3)CC2)CC1
- IC50 [1]: 67 nM
- IC50 [2]: 7.8 nM

- IC50 [2]: 460 nM
SMILES: Cc1cccc(C)c1C(=O)N1CCC(C)(N2CCC(Nc3ccc(-c4ccccc4)cc3)CC2)CC1

SMILES: CC1(N2CCC(N(c3ccccc3)c3ccccc3)CC2)CCN(C(=O)c2cccc3ccccc23)CC1
- bioavailability [3]: 100%
- IC50 [13]: 29 nM
- AUG [6]: 518 ng·h/mL
- Cmax [8]: 70 ng/mL
- MRT [14]: 14.4 h
- IC50 [9]: 610 nM
- IC50 [15]: 29.4 nM

- IC50 [2]: > 1000 nM
SMILES: COc1cc(CN(c2ccccc2)C2CCN(C3(C)CCN(C(=O)c4c(C)cc[n+]([O-])c4C)CC3)CC2)cc(OC)c1OC

- IC50 [1]: > 1000 nM
- IC50 [2]: > 1000 nM
SMILES: Cc1cccc(C)c1C(=O)N1CCC(C)(N2CCC(NCc3ccccc3)CC2)CC1

SMILES: Cc1cccc(C)c1C(=O)N1CCC(C)(N2CCC(N(Cc3ccccc3)c3ccc(Br)cc3)CC2)CC1
- IC50 [1]: 15.6 nM
- IC50 [13]: 28 nM
- IC50 [2]: 2.3 nM
- IC50 [9]: 1450 nM

- IC50 [1]: 1680 nM
- IC50 [2]: 91 nM
SMILES: Cc1cccc(C)c1C(=O)N1CCC(C)(N2CCC(Nc3ccc4ccn(C)c4c3)CC2)CC1

SMILES: Cc1cc(C)c(S(=O)(=O)N2CCC(C)(N3CCC(N(c4ccccc4)c4ccccc4)CC3)CC2)c(C)c1
- IC50 [2]: 41 nM

SMILES: CC1(N2CCC(N(c3ccccc3)c3ccccc3)CC2)CCN(C(=O)c2c[nH]c3ccccc23)CC1
- IC50 [1]: 283 nM
- IC50 [2]: 48 nM

- Tmax [16]: 0.5 h
- IC50 [1]: 30 nM
- IC50 [13]: 24.6 nM
- AUG [6]: 513 ng·h/mL
- IC50 [2]: 2.8 nM
- MRT [7]: 5.8 h
- IC50 [17]: 7.9 nM
- IC50 [9]: 125 nM
- Cmax [11]: 73 ng/mL
- bioavailability [12]: 57%
SMILES: Cc1nc(-c2ccncc2)nc(C)c1C(=O)N1CCC(C)(N2CCC(N(c3ccccc3)c3ccccc3)CC2)CC1

- bioavailability [3]: 86%
- AUG [5]: 115 ng/mL/h
- Cmax [8]: 12 ng/mL
- bioavailability [12]: 0%
SMILES: Cc1nc(-c2ccccc2)nc(C)c1C(=O)N1CCC(C)(N2CCC(N(c3ccccc3)c3ccccc3)CC2)CC1

SMILES: Cc1ncnc(C)c1C(=O)N1CCC(C)(N2CCC(N(c3ccccc3)c3ccccc3)CC2)CC1
- IC50 [18]: 28 nM
- IC50 [13]: 8 nM

- IC50 [2]: 100 nM
SMILES: Cc1cccc(C)c1C(=O)N1CCC(C)(N2CCC(Nc3ccccc3)CC2)CC1

SMILES: Cc1cccc(C)c1C(=O)N1CCC(C)(N2CCC(N(c3ccccc3)c3ccccc3)CC2)CC1
- bioavailability [3]: 62%
- MRT [19]: 6.9 h
- Tmax [16]: 0.5 h
- AUG [6]: 664 ng·h/mL
- Cmax [8]: 81 ng/mL
- IC50 [9]: 250 nM
- bioavailability [12]: 0%
